For orientation: EC50 means the concentration needed to bring the measured effect to its halfway point. Usually Ki stands for the equilibrium dissociation constant of an inhibitor or competing ligand from its target. Low readings indicate higher affinity, high ones lower affinity.

Consider 23 compounds from PubChem BioAssay AID2298 (NMMLSC, 2010).

In the first experiment the target is Regulator of G-protein signaling 16 (Homo sapiens) (UniProt O15492). In words: small molecules altering RGS16 interaction with Galphao – biochemical, multiplexed bead flow cytometry, SAR compounds, SAR follow-up (AID 2298). Conditions: bead-based flow cytometry, AF488-Galphao binding to RGS16. A digest of the protocol: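 Times – Bead–Galphao binding incubation 30–90 min, room temperature · Test system – biotinylated RGS16 on colour-coded streptavidin beads, multiplexed with other RGS beads · Doses – Nine-point threefold dilution series of compound · Detection – flow cytometry, median FL1 fluorescence per bead set · Read-out basis – variable-slope logistic EC50, converted to Ki using Kd 30 nM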
Chain of Regulator of G-protein signaling 16 (Homo sapiens) (O15492 whole entry, looked up): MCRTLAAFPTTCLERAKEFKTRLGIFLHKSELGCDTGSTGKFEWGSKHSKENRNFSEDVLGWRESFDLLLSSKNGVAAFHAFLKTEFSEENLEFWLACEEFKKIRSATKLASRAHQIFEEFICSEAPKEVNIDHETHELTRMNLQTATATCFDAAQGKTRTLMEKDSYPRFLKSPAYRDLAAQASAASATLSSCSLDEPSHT
On to `NS(=O)(=O)c1ccc(N/N=C/c2ccc(O)c(O)c2O)c([N+](=O)[O-])c1`, for which the concentration giving a half-maximal response (EC50) is 29 nM.

Staying with this experiment, now noted: bead-based flow cytometry, AF488-Galphao binding to RGS16; measured here: Ki derived from EC50, inhibitors.
`CCC(=O)NC(c1ccc(C)cc1)c1cc([N+](=O)[O-])c2cccnc2c1O` (centres undefined) displayed a Ki of 4240 nM.
Same read-out and setting: in the case of `NS(=O)(=O)c1ccc(N/N=C/c2ccc(O)c(O)c2O)c([N+](=O)[O-])c1` it was 20 nM.
`CN1CCN(C2=C(Cl)C(=O)C(c3cnc(N4CCCCC4)s3)=C(Cl)C2=O)CC1` gave a Ki of 20 nM.
With `COc1ccc(C2=CC(=O)C=CC2=O)cc1`, the Ki turned out to be 120 nM. This Ki is about 6-fold higher than that of the compound before.
As to `CCN(CC)S(=O)(=O)c1cccc(C(=O)N/N=C/c2ccc(O)c(O)c2O)c1`, the Ki was determined as 480 nM.
The same measure, in the same setting: then `CC1(C)OC(=O)C(=Cc2ccc(-c3ccc(S(N)(=O)=O)cc3)o2)C(=O)O1`, with 2840 nM.
`Cc1cccc(N2CCN(C(=O)COc3nsc4nc(C)cc(C)c34)CC2C)c1` (centres undefined): the Ki is 1160 nM.
In turn, `CCN=c1scc(C)n1/N=C/c1ccc(O)c(O)c1O` came in with an inhibitory constant (Ki) of 850 nM.
Still for that read-out and setting: then `O=C1C(Cl)=C(N2CCCCC2)C(=O)C(Cl)=C1c1cnc(N2CCCCC2)s1`, with 100 nM; and `O=C(COc1ccccc1C(=O)N/N=C/c1ccc(O)c(O)c1)N/N=C/c1ccc(O)c(O)c1`, with 90 nM.
In turn, `O=c1c2ccccc2sn1-c1ccc(S(=O)(=O)N2CCCC2)cc1` yielded a Ki of 20 nM.
In turn, `CCOC(=O)c1sc(NC(=O)CSc2nnc(Cc3ccccc3)o2)c(C#N)c1C` gave a Ki of 580 nM.
`O=C(NCCCN1CCOCC1)c1sc2cc([N+](=O)[O-])ccc2c1Cl` displayed a Ki of 270 nM.
With `Cc1cc(Cl)ccc1N=c1ssnc1Cl`, the Ki was determined as 40 nM.
Same read-out and setting: in the case of `CN=c1scc(C)n1/N=C/c1ccc(O)c(O)c1O` it was 410 nM; in that of `O=C(Cc1csc(N2CCOCC2)n1)N/N=C/c1ccc(O)c(O)c1O`, 670 nM; in that of `COC(=O)CCC(=O)Nc1sc(C)c(C)c1C(N)=O`, 1140 nM.
Compound `CCN(CC)S(=O)(=O)c1cccc(-c2n[nH]c(=S)n2/N=C/c2ccc(C(=O)OC)cc2)c1` gave a Ki of 760 nM.
In turn, `Cc1cccc(N2CCN(C(=O)Cn3sc4nc(C)cc(C)c4c3=O)CC2C)c1` (centres undefined) yielded an inhibition constant Ki of 90 nM. Against the preceding compound, the Ki is about 8.4-fold lower.
The compound `CC(=O)OCCCNc1cc(Sc2nc3ccccc3s2)c2nonc2c1[N+](=O)[O-]` had an inhibition constant (Ki) of 220 nM.
Same read-out and setting: in the case of `Cc1[nH]n(-c2ccccc2)c(=S)c1C=Nc1cccc([N+](=O)[O-])c1` it was 40 nM.
`CC(NC(=O)c1sc2cc([N+](=O)[O-])ccc2c1Cl)C(C)(C)C` (centres undefined) showed a Ki of 170 nM.
Still for that read-out and setting: in the case of `Cc1[nH]n(-c2ccccc2)c(=S)c1C=NCCCN=Cc1c(C)[nH]n(-c2ccccc2)c1=S` it was 330 nM.
